# Measurements taken from ChEMBL document CHEMBL5107962, “Covalent sortase A inhibitor ML346 prevents Staphylococcus aureus infection of Galleria mellonella” (RSC Med Chem, 2022).
# Activity calls are given as the source filed them. The calls are words filed in the database; no cut-off is given here.
# Experiments:
# [1] = Irreversible inhibition of recombinant Streptococcus pyogenes sortase A deltaN81 expressed in Escherichia coli BL21(DE3) cells using Abz-LPATG-Dnp as substrate preincubated for 20 mins followed by substrate addition and measured every 1 min for 15 mins by FRET-based assay
# Staphylococcus aureus [2] = assay: Irreversible inhibition of recombinant Staphylococcus aureus sortase A deltaN24 C184A mutant expressed in Escherichia coli BL21(DE3) cells assessed as thermal stabilization by measuring change in melting temperature incubated for 15 mins by Nano DSF assay
# Summary of the method: (§1)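 40 µg SaSrtAΔN24 (wild type or C184A) in 100 µL 50 mM Tris-HCl pH 9.0, 150 mM NaCl, 5 mM CaCl2 incubated with compound for 15 min at room temperature, then centrifuged. Label-free nanoDSF read at 330/350 nm while ramping 30–90 °C at 2 °C per min. Tm taken from the first derivative of the ratio.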
# Sortase A [3] = target: T1, Sortase A (Staphylococcus aureus, UniProt Q9S446); assay: Inhibition of recombinant Staphylococcus aureus sortase A deltaN24 transpeptidation expressed in Escherichia coli BL21 (DE3) cells using IsdA64 to 323 as substrate preincubated for 20 mins followed by substrate addition and measured after 1.5 hrs by SDS-PAGE-based assay
# Summary of the method: (§2)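 SrtA (200 µg mL-1) preincubated with inhibitor (1–50 µM) for 20 min at room temperature in Tris pH 7.5, NaCl, CaCl2 buffer. IsdA64-323 (300 µg mL-1 final) and 3 mM (Gly)3 added, incubated at 37 °C for 1.5 h, then run on 12% SDS-PAGE. IC50 from band quantification of precursor and mature product. Two independent experiments.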
# [4] = system: Sortase A (Staphylococcus aureus), Q9S446 [UNDEFINED MUTATION]; assay: Irreversible inhibition of recombinant Staphylococcus aureus sortase A deltaN24 expressed in Escherichia coli BL21(DE3) cells using Abz-LPATG-Dnp as substrate assessed as increase in Km preincubated for 60 mins followed by substrate addition and measured every 1 min for 15 mins by FRET-based assay; details: time 75.0 min
# Summary of the method: (§3)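 SrtA (5 µM) incubated 1 h at room temperature with compound or DMSO, then inhibitor removed by centrifugal filtration. Aliquots taken before and after filtration were assayed with Abz-LPATG-Dnp (0.78–200 µM for Sa enzyme, 0.2–50 µM for Sp enzyme) at ex 309/em 420 nm for 15 min. Km fitted; MTSET as control; triplicates, run in duplicate.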
# Cathepsin B = Cathepsin B (Homo sapiens, UniProt P07858); assay: Inhibition of cathepsin B (unknown origin) using Cbz-Phe-Arg-AMC as substrate at 20 uM preincubated for 5 mins followed by substrate addition and measured after 10 mins by fluorometric assay; details: time 15.0 min
# Summary of the method: (§4)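 Cbz-Phe-Arg-AMC added (40 µM for B, 80 µM for L) and fluorescence read at ex 380/em 460 nm over 10 min. E64 at 6.25 nM as control. Triplicates, two experiments.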
# Procathepsin L = Procathepsin L (Homo sapiens, UniProt P07711); assay: Inhibition of cathepsin L (unknown origin) using Cbz-Phe-Arg-AMC as substrate at 20 uM preincubated for 5 mins followed by substrate addition and measured after 10 mins by fluorometric assay; details: time 15.0 min; summary of the method: as §4
# Chain of Procathepsin L (P07711 114-333 limits assumed): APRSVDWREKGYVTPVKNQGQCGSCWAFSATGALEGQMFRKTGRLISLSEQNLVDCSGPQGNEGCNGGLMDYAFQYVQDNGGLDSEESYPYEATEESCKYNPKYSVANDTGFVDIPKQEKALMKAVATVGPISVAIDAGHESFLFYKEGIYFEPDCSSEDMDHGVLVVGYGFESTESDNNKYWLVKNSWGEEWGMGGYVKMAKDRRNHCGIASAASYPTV
# [5] = Inhibition of recombinant Streptococcus pyogenes sortase A deltaN81 transpeptidation expressed in Escherichia coli BL21 (DE3) cells using IsdA64 to 323 as substrate preincubated for 20 mins followed by substrate addition and measured after 1.5 hrs by SDS-PAGE-based assay; summary of the method: as §2
# Streptococcus pyogenes [6] = assay: Irreversible inhibition of recombinant Streptococcus pyogenes sortase A deltaN81 expressed in Escherichia coli BL21(DE3) cells using Abz-LPATG-Dnp as substrate assessed as Kinact/Ki ratio preincubated for 60 mins followed by substrate addition and measured every 1 min for 15 mins by fluorescence intensity based assay; details: time 75.0 min
# Summary of the method: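 Variable inhibitor concentrations incubated with SaSrtAΔN24 or SpSrtAΔN81 for different times, followed by FRET enzyme kinetics with Abz-LPATG-Dnp. kobs fitted as kinact × [I]/(KI + [I]) to give kinact and KI.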
# Streptococcus pyogenes [7] = assay: Irreversible inhibition of recombinant Streptococcus pyogenes sortase A deltaN81 expressed in Escherichia coli BL21(DE3) cells using Abz-LPATG-Dnp as substrate assessed as increase in Km preincubated for 60 mins followed by substrate addition and measured every 1 min for 15 mins by FRET-based assay; details: time 75.0 min; summary of the method: as §3
# Sortase A [8] = target: T1, Sortase A; assay: Irreversible inhibition of recombinant Staphylococcus aureus sortase A deltaN24 expressed in Escherichia coli BL21(DE3) cells using Abz-LPATG-Dnp as substrate preincubated for 10 mins followed by substrate addition and measured every 1 min for 15 mins by FRET-based assay
# Summary of the method: (§5)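 SaSrtAΔN24 preincubated with compound for 10, 20, 40 or 60 min before FRET IC50 determination with Abz-LPATG-Dnp in Tris pH 7.5, NaCl, CaCl2 buffer.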
# Staphylococcus aureus [9] = assay: Anti-infectivity against methicillin-resistant Staphylococcus aureus USA300 infected in Galleria mellonella larvae assessed as survival at 12.5 mg/kg and measured after 120 hrs; type: functional, organism-based
# Summary of the method: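 G. mellonella larvae (2-2.5 cm, creamy), starved 24 h at room temperature. S. aureus grown in TSB to A600 1.0, washed and resuspended in PBS, premixed with compound in vehicle (5% DMSO, 20% PEG300, 75% PBS with 6.6% solutol HS-15). Injected into last proleg at about 1 × 10^6 CFU/larva (Newman) or 1 × 10^7 CFU/larva (USA300). Groups of 15 kept at 37 °C, survival recorded 120 h, Mantel–Cox test.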
# Escherichia coli = assay: Antibacterial activity against Escherichia coli AB1157 assessed as inhibition of bacterial growth incubated for 16 to 18 hrs; type: functional; details: time 16-18 hrs
# Summary of the method: (§6)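 Broth microdilution: S. aureus in TSB, E. coli in LB. Overnight cultures diluted 1:1000, grown at 37 °C to A600 0.6, then diluted 1:400 into two-fold compound dilutions. Incubated 16–18 h at 37 °C without shaking. MIC taken as the lowest concentration with no visible growth. Two independent experiments.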
# Staphylococcus aureus [10] = assay: Antibacterial activity against Staphylococcus aureus USA300 assessed as inhibition of bacterial growth incubated for 16 to 18 hrs; type: functional; details: time 16-18 hrs; summary of the method: as §6
# Staphylococcus aureus [11] = assay: […] activity against compound pretreated wild type Staphylococcus aureus Newman infected in Galleria mellonella larvae assessed as pathogenicity by measuring melanization after 24 hrs of bacterial injection; type: functional, organism-based
# Summary of the method: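 S. aureus diluted 1:1000 with or without compound and grown to A600 1.0. 10 µL of a 1 × 10^7 CFU mL-1 PBS suspension injected into the last proleg of starved larvae, held at 37 °C. Larvae chilled on ice and photographed at 24 h to score melanization. ΔsrtA strain used as control.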
# [12] = system: Sortase A (Staphylococcus aureus), Q9S446 [UNDEFINED MUTATION]; assay: Irreversible inhibition of recombinant Staphylococcus aureus sortase A deltaN24 expressed in Escherichia coli BL21(DE3) cells assessed as thermal stabilization by measuring change in melting temperature incubated for 15 mins by Nano DSF assay; summary of the method: as §1
# Sortase A [13] = target: T1, Sortase A; assay: Irreversible inhibition of recombinant Staphylococcus aureus sortase A deltaN24 expressed in Escherichia coli BL21(DE3) cells using Abz-LPATG-Dnp as substrate preincubated for 60 mins followed by substrate addition and measured every 1 min for 15 mins by FRET-based assay; summary of the method: as §5
smiles,measurement,setting,value
COc1ccc(/C=C/C=C2C(=O)NC(=O)NC2=O)cc1,IC50,[1],2300 nM
same,ΔTm,Staphylococcus aureus [2],-0.1 °C
same,IC50,Sortase A [3],2650 nM
same,inhibition,[4],Active
same,inhibition,Cathepsin B,Active
same,inhibition,Procathepsin L,Active
same,IC50,[5],5.88 µM
same,Ratio,Streptococcus pyogenes [6],0.064 µM⁻¹ min⁻¹
same,inhibition,Streptococcus pyogenes [7],Active
same,IC50,Sortase A [8],1100 nM
same,Activity,Staphylococcus aureus [9],Active
same,MIC,Escherichia coli,> 512 µg/mL
same,MIC,Staphylococcus aureus [10],> 512 µg/mL
same,Activity,Staphylococcus aureus [11],Active
same,ΔTm,[12],4.1 °C
same,IC50,Sortase A [13],300 nM
